Values belong to the compound of their own block, whether it stands above or below them.
Key:
[1] = Clearance in cynomolgus monkey at 1 mg/kg, iv administered as single dose by LC-MS/MS method; assay type: ADME, organism-based, Macaca fascicularis; set-up: dose 1 mg/kg, route intravenous; settings: in vivo
How it was run: (§1)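 Fasted male F344 rats (146–185 g) and male cynomolgus monkeys (3.48–4.29 kg), n = 4 each, received a single iv dose; monkeys had 2-week washouts between doses. Blood was sampled up to 48 h and plasma stored at […]. Plasma parent was quantified by LC-MS/MS with a deuterated internal standard. CL = dose/AUC0–inf by noncompartmental analysis; mean ± S.D.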

[2] = Clearance in F344 rat at 0.3 mg/kg, iv administered as single dose by LC-MS/MS method; assay type: ADME, organism-based; set-up: dose 0.3 mg/kg, route intravenous; settings: in vivo; how it was run: as §1
[3] = Half life in F344 rat at 1 mg/kg, iv administered as single dose by LC-MS/MS method; assay type: ADME, organism-based; set-up: dose 1 mg/kg, route intravenous; settings: in vivo
How it was run: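 Fasted male F344 rats (146–185 g, n = 4 per dose) received single i.v. CS-1036. Plasma was sampled up to 48 h and analysed by LC-MS/MS. t1/2 came from noncompartmental regression of three or more log-transformed terminal-phase points. Mean ± S.D.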

[4] = Oral bioavailability in F344 rat at 10 mg/kg administered as single dose by LC-MS/MS method; assay type: ADME, organism-based; settings: in vivo
How it was run: (§2)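 Male F344 rats (146–185 g) and male cynomolgus monkeys (3.48–4.29 kg), n = 4 each, fasted overnight, received single iv or oral doses of 0.3, 1.0, 3.0 or 10.0 mg/kg. Monkeys had 2-week washouts between doses. Plasma was sampled to 48 h and assayed by LC-MS/MS with deuterated internal standard. Noncompartmental analysis: tmax observed; t1/2 by regression on ≥3 terminal log points; Vss = dose·AUMC/(AUC0–inf)²; Foral = oral/iv AUC0–inf at the same dose.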

[5] = AUClast in F344 rat at 1 mg/kg, po administered as single dose by LC-MS/MS method; assay type: ADME, organism-based; set-up: time 0 - last, dose 1 mg/kg, route oral; settings: plasma
How it was run: (§3)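 Fasted male F344 rats (146–185 g) or male cynomolgus monkeys (3.48–4.29 kg), n = 4 per dose, given single iv or oral dose of 0.3, 1.0, 3.0 or 10.0 mg/kg; monkeys dosed with 2-week washouts. Blood sampled to 48 h; plasma stored frozen. LC-MS/MS with deuterated internal standard. Noncompartmental analysis: AUClast by trapezoidal rule; AUC0–inf = AUClast + Ctz/terminal rate constant; mean ± S.D.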

[6] = Half life in cynomolgus monkey at 10 mg/kg, iv administered as single dose by LC-MS/MS method; assay type: ADME, organism-based, Macaca fascicularis; set-up: dose 10 mg/kg, route intravenous; settings: in vivo; how it was run: as §2
[7] = Clearance in F344 rat at 1 mg/kg, iv administered as single dose by LC-MS/MS method; assay type: ADME, organism-based; set-up: dose 1 mg/kg, route intravenous; settings: in vivo; how it was run: as §1
[8] = Oral bioavailability in F344 rat at 1 mg/kg administered as single dose by LC-MS/MS method; assay type: ADME, organism-based; settings: in vivo; how it was run: as §2
[9] = system: Rattus norvegicus; experiment: Reduction in plasma glucose in starch loaded po dosed ZDF rat; assay type: functional
How it was run: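 Male ZDF rats were acclimatized to 10 weeks of age and fasted overnight (n = 8 per group). They were given oral compound (0–0.1 mg/kg) in starch suspension (2 g/kg); a nonstarch control received water at 10 ml/kg. Plasma glucose was measured at −15 min (taken as baseline) and at 0.5, 1, 2 and 4 h with an automatic analyzer. ΔAUC of glucose change was calculated by the trapezoidal rule. ED50 came from a sigmoid Emax model bounded by the starch and nonstarch controls, and groups were compared by Dunnett test.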

[10] = Volume of distribution at steady state in cynomolgus monkey at 1 mg/kg, iv administered as single dose by LC-MS/MS method; assay type: ADME, organism-based, Macaca fascicularis; set-up: dose 1 mg/kg, route intravenous; settings: in vivo, read-out: Vdss; how it was run: as §2
[11] = Clearance in cynomolgus monkey at 3 mg/kg, iv administered as single dose by LC-MS/MS method; assay type: ADME, organism-based, Macaca fascicularis; set-up: dose 3 mg/kg, route intravenous; settings: in vivo; how it was run: as §1
[12] = AUClast in F344 rat at 3 mg/kg, iv administered as single dose by LC-MS/MS method; assay type: ADME, organism-based; set-up: time 0 - last, dose 3 mg/kg, route intravenous; settings: plasma; how it was run: as §3
[13] = AUClast in F344 rat at 1 mg/kg, iv administered as single dose by LC-MS/MS method; assay type: ADME, organism-based; set-up: time 0 - last, dose 1 mg/kg, route intravenous; settings: plasma; how it was run: as §3
[14] = Tmax in F344 rat at 10 mg/kg, po administered as single dose by LC-MS/MS method; assay type: ADME, organism-based; set-up: dose 10 mg/kg, route oral; settings: in vivo; how it was run: as §2
[15] = system: Cynomolgus monkey; experiment: Total drug excretion in cynomolgus monkey at 3 mg/kg, po administered as single dose after 0 to 48 hrs by scintillation counting method; assay type: ADME, organism-based, Macaca fascicularis; set-up: dose 3 mg/kg, route oral; settings: in vivo
How it was run: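 Fasted male cynomolgus monkeys (n = 4) were dosed with 14C-labelled drug at 3 mg/kg, iv via saphenous vein (191 µCi/kg) or orally by stomach catheter (156.5 µCi/kg). Urine, feces and cage-wash water were collected to 336 h. Radioactivity was measured by liquid scintillation counting, with feces homogenized in water, and expressed as % of dose.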

[16] = Drug metabolism in po dosed F344 rat urine assessed as 1,4-dideoxy-1,4-imino-D-arabinitol formation by LC-MS/MS method; assay type: ADME, organism-based; settings: in vivo
[17] = system: Rattus norvegicus; experiment: Total drug excretion in F344 rat at 1 mg/kg, po administered as single dose after 0 to 48 hrs by scintillation counting method; assay type: ADME, organism-based; set-up: dose 1 mg/kg, route oral; settings: in vivo
How it was run: (§4)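 Fasted F344 rats (n = 4) received [14C]-labelled drug at 1 mg/kg (41.9 µCi/kg), iv via tail vein or oral. They were housed in metabolic cages. Urine and feces were collected to 168 h, and expired CO2 was trapped in 2-aminoethanol/2-methoxyethanol to 48 h. Radioactivity was counted by liquid scintillation, feces after homogenization. Results are % of dose.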

[18] = system: Cynomolgus monkey; experiment: Drug excretion in cynomolgus monkey assessed as drug level found during cage washing at 3 mg/kg, po administered as single dose after 0 to 336 hrs by scintillation counting method; assay type: ADME, organism-based, Macaca fascicularis; set-up: dose 3 mg/kg, route oral; settings: in vivo
How it was run: (§5)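 Fasted cynomolgus monkeys (n = 4) received [14C]-labelled drug at 3 mg/kg, iv via saphenous vein (191 µCi/kg) or orally by stomach catheter (156.5 µCi/kg). Urine, feces and water cage-wash were collected to 336 h. Samples were counted by liquid scintillation; feces were homogenized in 4-fold water. Results are % of dose, mean ± S.D.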

[19] = Ratio of drug level in blood to plasma in F344 rat after 5 mins; assay type: ADME
[20] = system: Rattus norvegicus; experiment: Total drug excretion in F344 rat at 1 mg/kg, iv administered as single dose after 0 to 168 hrs by scintillation counting method; assay type: ADME, organism-based; set-up: dose 1 mg/kg, route intravenous; settings: in vivo; how it was run: as §4
[21] = system: Cynomolgus monkey; experiment: Drug excretion in cynomolgus monkey assessed as drug level found during cage washing at 3 mg/kg, po administered as single dose after 0 to 48 hrs by scintillation counting method; assay type: ADME, organism-based, Macaca fascicularis; set-up: dose 3 mg/kg, route oral; settings: in vivo; how it was run: as §5
[22] = Drug excretion in F344 rat feces at 1 mg/kg, iv administered as single dose after 0 to 48 hrs by scintillation counting method; assay type: ADME, organism-based; set-up: dose 1 mg/kg, route intravenous; settings: in vivo
How it was run: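 Fasted F344 rats (152–156 g iv via tail vein; 154–159 g oral; n = 4) received [14C]-labelled drug at 1 mg/kg (41.9 µCi/kg). Animals were kept in metabolic cages; urine and feces were collected to 168 h, and expired CO2 was trapped in 2-aminoethanol/2-methoxyethanol (1:1) to 48 h. Samples were counted by liquid scintillation (feces homogenized). Results are % of dose, mean ± S.D.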

[23] = Drug metabolism in human kidney S9 fractions at 0.42 uCi/ml assessed as metabolite formation in presence of NADPH after 1 hr at 37 degC by LC-MS/MS method; assay type: ADME, tissue-based; settings: s9, 1 h

clearance [1]: 2.84 mL/min/kg
clearance [2]: 2.73 mL/min/kg
half-life [3]: 18.4 h
bioavailability [4]: 2.03%
AUC(0-t) [5]: 110 ng·h/mL
half-life [6]: 30 h
clearance [7]: 3.44 mL/min/kg
bioavailability [8]: 2.33%
Vd [10]: 0.271 L/kg
clearance [11]: 2.75 mL/min/kg
AUC(0-t) [12]: 18700 ng·h/mL
AUC(0-t) [13]: 4920 ng·h/mL
Tmax [14]: 0.438 h
Compound: C[C@H]1O[C@@H](O[C@H]2[C@H](O)[C@@H](O)[C@@H](O[C@H]3[C@H](O)CN[C@@H]3CO)O[C@@H]2CO)[C@H](O)[C@@H](O)[C@@H]1O
ED50 [9]: 0.015 mg/kg
inhibition [9]: Dose-dependent effect

Drug excretion [15]: 83.8%
Drug metabolism [16]: metabolite_detected
Drug excretion [17]: 93.26%
Drug excretion [18]: 1.35%
blood plasma ratio at 5 min [19]: 0.575
Drug excretion [20]: 95.85%
Drug excretion [21]: 0.76%
Drug excretion [22]: 15.66%
Drug metabolism [23]: metabolite_not_detected
Compound: C[C@H]1O[C@@H](O[C@H]2[C@H](O)[C@@H](O)[C@@H](O[14C@H]3[14C@H](O)[14CH2]N[14C@@H]3[14CH2]O)O[C@@H]2CO)[C@H](O)[C@@H](O)[C@@H]1O
